One series has as its system U87 glioblastoma cells. As to the kind of experiment: MTT toxicity assay, U87. The format is cell-based. Conditions: Homo sapiens, 168 h, read-out: IC50 (MTT assay), U87, 7 days incubation. Summed up: (§1)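 U87 (2.5 × 10^3) or U251 (5 × 10^3) cells per well were incubated 24 h at 37 °C. Medium was then replaced with test compound at 100, 33, 10, 3.3, 1, 0.3, 0.1 and 0.03 μM, in triplicate, for 7 days at 37 °C. Cells received 10% MTT in medium for 4 h, then solubilization solution. Absorbance was read at 570 nm with 690 nm background, and percent survival calculated versus control wells.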

The conditions of series [1]: humans, twice daily; cited from earlier work.
In the next series the test system is U251 cells. As to the kind of experiment: Clonogenic proliferation assay, U251. Format: cell-based, human. To be noted: U251, 10 μM for 24 h, then 14 days drug-free. The method in brief:
(§2)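 Cells were seeded in 6-well plates in 6 replicates: U87 at 5 × 10^2 cells/well, U251 at 1 × 10^3 cells/well. After 24 h at 37 °C they were exposed to 10 μM test compound or drug-free medium for 24 h. Cells were then PBS-washed and grown 14 days drug-free, stained with 0.5% crystal violet for 30 min, and colonies counted. Survival was normalized to drug-free control.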

Another series relates to U251 glioblastoma cells. Kind of series: MTT toxicity assay, U251. To be noted: Homo sapiens, U-251, 168 h, read-out: IC50 (MTT assay), U251, 7 days incubation. The format is cell-based. Summed up: as §1
A further series has as its system U87 cells. Kind of series: Clonogenic proliferation assay, U87. Format: cell-based, human. To be noted: U87, 10 μM for 24 h, then 14 days drug-free. Summed up: as §2

With `O=C(c1cc(Cc2n[nH]c(=O)c3ccccc23)ccc1F)N1CCN(C(=O)C2CC2)CC1` [Olaparib, 4-[3-(4-cyclopropanecarbonylpiperazine-1-carbonyl)-4-fluorobenzyl]-2H-phthalazin-1-one], the IC50 in the series with U87 glioblastoma cells was 23.8 ± 1.3 µM; in the series with U251 glioblastoma cells it was 5.5 ± 1.2 µM. In addition, the maximum tolerated dose in series [1] is recorded as 400 mg. In the series with U251 cells, the “cell survival rate normalized to control” value is on record as 46.9%. Also, the “decrease in number of surviving colonies” value in the series on U87 cells is 20-30%.

The record behind these values is paper PMC4198695 (Neoplasia (New York, N.Y.), 2014).
